Assay results: paper PMC10756989 (Heliyon, 2023)

Legend:
[1] = molecular target: T1, pancreatic α-amylase (Homo sapiens, UniProt P04746); assay: α-amylase enzyme inhibitory activity; assay type: biochemical; conditions: for percentage α-amylase inhibition: at 63 μg/mL, Fig. 5
T1 sequence (P04746 16-511): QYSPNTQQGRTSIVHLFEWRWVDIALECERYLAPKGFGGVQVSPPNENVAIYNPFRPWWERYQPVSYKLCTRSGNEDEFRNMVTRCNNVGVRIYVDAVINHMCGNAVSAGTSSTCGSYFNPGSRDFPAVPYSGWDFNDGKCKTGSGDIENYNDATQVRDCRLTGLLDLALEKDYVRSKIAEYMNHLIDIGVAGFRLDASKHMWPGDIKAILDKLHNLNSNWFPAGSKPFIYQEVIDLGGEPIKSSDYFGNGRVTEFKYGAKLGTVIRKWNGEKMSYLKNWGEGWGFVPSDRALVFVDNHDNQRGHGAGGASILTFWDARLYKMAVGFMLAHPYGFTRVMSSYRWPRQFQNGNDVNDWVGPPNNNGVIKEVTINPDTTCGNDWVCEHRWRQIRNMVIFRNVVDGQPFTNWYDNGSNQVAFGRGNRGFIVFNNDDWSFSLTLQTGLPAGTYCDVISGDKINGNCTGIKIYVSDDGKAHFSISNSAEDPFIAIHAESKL

[2] = molecular target: yeast α-glucosidase (Saccharomyces cerevisiae, UniProt P53341); assay: α-glucosidase enzyme inhibitory activity; assay type: biochemical; conditions: for α-glucosidase percentage inhibition: at 250 μg/mL
[3] = Ferric; conditions: for Fe^3+ reducing power: at 500 μg/mL, Fig. 14; for FRAP IC50: ferric reducing power, 63–500 μg/mL, 700 nm
How it was run: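 Potassium ferricyanide reduction: test compound or Trolox (63–500 μg/mL) with 200 mM phosphate buffer and 1 % K3Fe(CN)6, 50 °C, 25 min. Then TCA (0.1 g/mL) is added, the mix is diluted with water, and 0.1 % FeCl3 is added before reading. Reducing capacity is estimated from a gallic acid standard curve.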

[4] = Nitric oxide; conditions: for NO IC50: 10 mM sodium nitroprusside, pH 7.4 PBS, 25 °C, 546 nm; for NO scavenging activity: Fig. 12
How it was run: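 Test compound or Trolox reference at various concentrations, incubated 2 h with sodium nitroprusside in PBS. Griess reagent is added, with a further 5 min at 25 °C. Absorbance is read against a blank without test samples.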

[5] = DPPH radical mopping capacity; conditions: DPPH 300 μM in methanol, 30 min, 516 nm
How it was run: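 Test compound or Trolox reference (63–500 μg/mL) mixed with DPPH in methanol and kept in the dark at ambient temperature. Absorbance is read against a control without sample or Trolox.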

Sequence of yeast α-glucosidase (P53341 whole entry): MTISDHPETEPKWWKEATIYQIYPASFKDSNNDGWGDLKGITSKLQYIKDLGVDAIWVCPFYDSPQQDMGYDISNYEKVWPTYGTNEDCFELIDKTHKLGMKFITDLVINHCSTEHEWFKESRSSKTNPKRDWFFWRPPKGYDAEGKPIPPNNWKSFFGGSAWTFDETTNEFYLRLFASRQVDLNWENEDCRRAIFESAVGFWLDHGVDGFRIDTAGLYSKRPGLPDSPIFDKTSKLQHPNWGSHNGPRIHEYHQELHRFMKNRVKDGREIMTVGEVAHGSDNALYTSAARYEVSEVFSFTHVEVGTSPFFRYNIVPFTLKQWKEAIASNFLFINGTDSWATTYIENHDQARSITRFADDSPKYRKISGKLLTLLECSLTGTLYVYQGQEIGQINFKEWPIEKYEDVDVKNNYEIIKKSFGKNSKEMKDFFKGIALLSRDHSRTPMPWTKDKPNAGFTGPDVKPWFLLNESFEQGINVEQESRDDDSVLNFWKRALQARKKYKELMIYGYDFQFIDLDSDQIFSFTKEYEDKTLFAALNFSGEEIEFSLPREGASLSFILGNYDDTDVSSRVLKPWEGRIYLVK

Row | Compound | IC50 [1] [µM] | percentage α-amylase inhibition [1] | IC50 [2] [µM] | α-glucosidase inhibitory activity ([2]; at 500 μg/mL, compared with L1 and acarbose, Fig. 6) | FRAP IC50 [3] | NO IC50 [4] | DPPH IC50 [5] | α-glucosidase inhibitory effect ([2]; at 63–125 μg/mL, among the synthesised samples, Fig. 6) | NO IC50 ([4]; listed as Acarbose (Standard)) | α-glucosidase percentage inhibition ([2]; Fig. 6) | Fe^3+ reducing power [3] | NO scavenging activity ([4]; at 500 μg/mL) | NO scavenging activity ([4]; at 63–250 μg/mL, versus other compounds and Trolox)
1 | C[C@H]1O[C@H](O[C@H]2[C@H](O)[C@@H](O)[C@@H](O[C@H]3[C@H](O)[C@@H](O)C(O)O[C@@H]3CO)O[C@@H]2CO)[C@H](O)[C@@H](O)[C@@H]1N[C@H]1C=C(CO)[C@@H](O)[C@H](O)[C@H]1O (stereo partly shown) [Acarbose, reference compound] |  | indistinguishable |  |  | 292,51 μg/mL |  | 13,62 μg/mL |  | 109,59 μg/mL |  |  |  | 
2 | Cc1c(C)c2c(c(C)c1O)CCC(C)(C(=O)O)O2 (stereo not shown) [Trolox, reference compound] |  |  |  |  | 292.51 µg/mL | 109.59 µg/mL | 13.62 µg/mL |  |  |  |  |  | 

Continued, in another order:

Row | IC50 [1] [µM] | percentage α-amylase inhibition [1] | IC50 [2] [µM] | α-glucosidase inhibitory activity ([2]; at 500 μg/mL, compared with L1 and acarbose, Fig. 6) | FRAP IC50 [3] | NO IC50 [4] | DPPH IC50 [5] | α-glucosidase inhibitory effect ([2]; at 63–125 μg/mL, among the synthesised samples, Fig. 6) | NO IC50 ([4]; listed as Acarbose (Standard)) | Compound | α-glucosidase percentage inhibition ([2]; Fig. 6) | Fe^3+ reducing power [3] | NO scavenging activity ([4]; at 500 μg/mL) | NO scavenging activity ([4]; at 63–250 μg/mL, versus other compounds and Trolox)
3 | > 1930 | indistinguishable | 568 | significantly greater activity | >500 µg/mL | 119,68 μg/mL | 35,69 μg/mL |  |  | Cc1cccc(C)c1/N=C/c1ccc2ccccc2c1 [Compound L2, (E)-N-(2,6-dimethylphenyl)-1-(naphthalen-2-yl)methanimine] | did not exhibit statistically significant differences | slightly better abilities | lower compared with the other test compounds and standard | 
4 | 215 | indistinguishable |  |  | >500 µg/mL | 70,91 μg/mL | 25,44 μg/mL | significantly higher inhibitory effect |  | Cc1cc(C)c(/N=C/c2ccc3ccccc3c2)c(C)c1 [Compound L1, (E)-N-mesityl-1-(naphthalen-2-yl)methanimine] | did not exhibit statistically significant differences | slightly better abilities |  | significantly higher
5 | > 1580 |  | 653 |  | >500 µg/mL | 91,21 μg/mL | 67,81 μg/mL |  |  | CC(C)c1cccc(C(C)C)c1/N=C/c1ccc2ccccc2c1 [Compound L3, (E)-N-(2,6-diisopropylphenyl)-1-(naphthalen-2-yl)methanimine] |  |  |  | 
